Data reported in ChEMBL document CHEMBL5678806, “NMS-P937, an orally available, specific small-molecule polo-like kinase 1 inhibitor with antitumor activity in solid and hematologic malignancies” (Mol Cancer Ther, 2012).
Active and inactive are the calls of the source. The calls are words filed in the database; no cut-off is given here.

What was measured:
SF-295 = assay: Antiproliferative activity against human SF-295 cells assessed as inhibition of cell growth incubated for 72 hrs by cell-titer glo assay; type: functional, cell-based; settings: SF-295, 72 h
Outline: (§1)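 Cells from ATCC or ECACC, kept in supplier-recommended medium with 1% penicillin-streptomycin at 37°C, 5% CO₂. Seeded at 10,000–30,000/cm² (adherent) or 100,000/mL (nonadherent) in medium with 10% fetal calf serum. Dosed after 24 h in duplicate with serial dilutions. Viable cells read by CellTiter-Glo 72 h later. IC50 from sigmoidal fit. At least two independent experiments.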

[1] = molecular target: ALK tyrosine kinase receptor (Homo sapiens) (UniProt Q9UM73); assay: Inhibition of N-terminal His6-tagged recombinant human ALK (1058 to end residues) expressed in baculovirus infected Sf21 cells assessed as residual activity at 0.1 uM relative to control
ALK tyrosine kinase receptor (Homo sapiens), sequence (Q9UM73 19-1620 limits assumed): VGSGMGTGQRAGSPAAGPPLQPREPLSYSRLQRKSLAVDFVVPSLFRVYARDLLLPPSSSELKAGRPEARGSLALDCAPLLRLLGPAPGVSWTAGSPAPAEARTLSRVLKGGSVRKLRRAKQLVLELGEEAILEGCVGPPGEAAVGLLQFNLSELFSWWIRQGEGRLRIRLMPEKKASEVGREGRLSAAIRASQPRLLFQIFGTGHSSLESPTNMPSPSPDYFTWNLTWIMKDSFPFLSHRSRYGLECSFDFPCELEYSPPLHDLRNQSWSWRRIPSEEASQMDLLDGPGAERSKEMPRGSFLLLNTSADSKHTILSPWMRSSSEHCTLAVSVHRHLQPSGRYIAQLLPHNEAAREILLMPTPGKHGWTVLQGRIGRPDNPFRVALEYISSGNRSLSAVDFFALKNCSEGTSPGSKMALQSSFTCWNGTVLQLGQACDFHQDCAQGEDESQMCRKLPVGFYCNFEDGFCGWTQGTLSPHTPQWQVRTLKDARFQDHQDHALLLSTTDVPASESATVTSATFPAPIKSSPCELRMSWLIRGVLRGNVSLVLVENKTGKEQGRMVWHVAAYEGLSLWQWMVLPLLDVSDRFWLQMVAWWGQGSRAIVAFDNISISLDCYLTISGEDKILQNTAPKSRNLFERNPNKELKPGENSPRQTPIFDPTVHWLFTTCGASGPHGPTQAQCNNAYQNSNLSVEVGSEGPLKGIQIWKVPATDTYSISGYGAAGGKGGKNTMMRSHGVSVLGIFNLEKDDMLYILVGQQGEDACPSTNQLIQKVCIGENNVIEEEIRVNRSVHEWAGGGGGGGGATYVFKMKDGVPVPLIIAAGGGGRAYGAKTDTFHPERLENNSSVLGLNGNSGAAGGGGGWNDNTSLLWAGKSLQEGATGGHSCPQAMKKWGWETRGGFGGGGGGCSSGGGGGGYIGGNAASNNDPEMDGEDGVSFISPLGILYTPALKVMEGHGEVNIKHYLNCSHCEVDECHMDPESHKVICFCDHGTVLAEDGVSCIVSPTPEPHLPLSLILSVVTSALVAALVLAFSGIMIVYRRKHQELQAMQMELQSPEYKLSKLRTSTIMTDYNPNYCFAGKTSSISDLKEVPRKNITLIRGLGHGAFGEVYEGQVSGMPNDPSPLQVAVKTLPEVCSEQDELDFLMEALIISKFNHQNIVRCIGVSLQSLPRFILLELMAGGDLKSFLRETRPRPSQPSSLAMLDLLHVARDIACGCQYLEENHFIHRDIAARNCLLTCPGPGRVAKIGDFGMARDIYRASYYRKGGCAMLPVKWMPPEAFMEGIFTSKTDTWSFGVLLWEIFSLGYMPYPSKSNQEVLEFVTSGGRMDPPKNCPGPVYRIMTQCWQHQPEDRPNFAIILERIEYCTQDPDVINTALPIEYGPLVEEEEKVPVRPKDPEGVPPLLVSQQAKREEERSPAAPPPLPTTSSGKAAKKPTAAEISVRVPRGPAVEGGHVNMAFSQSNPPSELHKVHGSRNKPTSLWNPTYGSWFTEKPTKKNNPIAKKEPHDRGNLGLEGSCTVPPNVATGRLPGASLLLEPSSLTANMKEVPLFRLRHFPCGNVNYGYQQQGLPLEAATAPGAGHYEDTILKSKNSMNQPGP

[2] = molecular target: Mitogen-activated protein kinase 11 (Homo sapiens) (UniProt Q15759); assay: Inhibition of N-terminal GST fusion protein corresponding to full-length human SAPK2b expressed in E. coli assessed as residual activity at 0.1 uM relative to control
Mitogen-activated protein kinase 11 (Homo sapiens), sequence (Q15759 whole entry, the tested form may be a part): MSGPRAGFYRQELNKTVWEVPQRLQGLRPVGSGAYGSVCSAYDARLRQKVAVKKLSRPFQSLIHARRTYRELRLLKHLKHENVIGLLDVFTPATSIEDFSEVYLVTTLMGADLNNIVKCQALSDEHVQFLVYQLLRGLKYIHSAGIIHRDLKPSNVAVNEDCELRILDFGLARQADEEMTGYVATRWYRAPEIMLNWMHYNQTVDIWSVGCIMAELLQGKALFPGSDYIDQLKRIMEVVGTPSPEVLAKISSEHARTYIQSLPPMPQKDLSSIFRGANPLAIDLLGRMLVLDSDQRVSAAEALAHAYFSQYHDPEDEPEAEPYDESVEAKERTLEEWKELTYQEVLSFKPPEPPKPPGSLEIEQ

[3] = Antiproliferative activity against human A2780 ADR cells assessed as inhibition of cell growth incubated for 72 hrs by cell-titer glo assay; type: functional, cell-based
Outline: (§2)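 Cells seeded 10,000–30,000/cm² (adherent) or 100,000/mL (suspension) in medium with 10% fetal calf serum; after 24 h treated in duplicate with serial dilutions for 72 h. Viable cells read by CellTiter-Glo luminescence; IC50 from sigmoidal fit; at least two independent experiments.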

[4] = molecular target: Inhibitor of nuclear factor kappa-B kinase subunit beta (Homo sapiens) (UniProt O14920); assay: Inhibition of N-terminal His6 tagged recombinant full-length human IKKbeta expressed in baculovirus infected Sf21 cells assessed as residual activity at 0.1 uM relative to control
[5] = molecular target: Casein kinase I isoform gamma-2 (Homo sapiens) (UniProt P78368); assay: Inhibition of N-terminal 6His-tagged recombinant human CK1gamma2 ( 18 to end residues) expressed in baculovirus infected Sf21 cells assessed as residual activity at 1 uM relative to control
Casein kinase I isoform gamma-2 (Homo sapiens), sequence (P78368 whole entry, looked up, canonical isoform): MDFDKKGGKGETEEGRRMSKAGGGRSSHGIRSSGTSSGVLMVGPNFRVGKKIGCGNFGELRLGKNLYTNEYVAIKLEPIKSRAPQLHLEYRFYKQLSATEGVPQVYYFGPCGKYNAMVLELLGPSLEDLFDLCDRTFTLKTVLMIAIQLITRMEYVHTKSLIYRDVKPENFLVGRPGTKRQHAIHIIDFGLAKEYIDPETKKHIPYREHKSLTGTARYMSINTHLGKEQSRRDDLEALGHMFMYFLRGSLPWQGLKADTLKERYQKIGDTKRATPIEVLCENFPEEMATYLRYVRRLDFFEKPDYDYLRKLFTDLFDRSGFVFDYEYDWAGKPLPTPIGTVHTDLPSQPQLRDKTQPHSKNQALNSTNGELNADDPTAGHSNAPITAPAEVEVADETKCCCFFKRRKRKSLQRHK

[6] = molecular target: Aurora kinase A (Homo sapiens) (UniProt O14965); assay: Inhibition of N-terminal 6His-tagged recombinant full-length human Aurora-A expressed in Sf21 cells assessed as residual activity at 1 uM relative to control
Aurora kinase A (Homo sapiens), sequence (O14965 whole entry): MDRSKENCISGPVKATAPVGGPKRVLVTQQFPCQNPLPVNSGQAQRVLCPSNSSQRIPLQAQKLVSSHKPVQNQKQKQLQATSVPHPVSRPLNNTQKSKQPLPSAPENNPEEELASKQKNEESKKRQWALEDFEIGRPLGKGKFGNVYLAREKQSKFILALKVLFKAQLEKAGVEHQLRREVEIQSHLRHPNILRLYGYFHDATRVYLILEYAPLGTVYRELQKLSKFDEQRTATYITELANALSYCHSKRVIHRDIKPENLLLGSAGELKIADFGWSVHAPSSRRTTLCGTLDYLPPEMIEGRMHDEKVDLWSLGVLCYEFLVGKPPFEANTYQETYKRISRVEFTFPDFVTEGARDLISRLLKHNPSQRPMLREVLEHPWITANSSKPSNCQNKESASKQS

[7] = molecular target: Calcium/calmodulin-dependent protein kinase type II subunit delta (Homo sapiens) (UniProt Q13557); assay: Inhibition of recombinant full length human CaMKIIdelta assessed as residual activity at 1 uM relative to control
Calcium/calmodulin-dependent protein kinase type II subunit delta (Homo sapiens), sequence (Q13557 whole entry): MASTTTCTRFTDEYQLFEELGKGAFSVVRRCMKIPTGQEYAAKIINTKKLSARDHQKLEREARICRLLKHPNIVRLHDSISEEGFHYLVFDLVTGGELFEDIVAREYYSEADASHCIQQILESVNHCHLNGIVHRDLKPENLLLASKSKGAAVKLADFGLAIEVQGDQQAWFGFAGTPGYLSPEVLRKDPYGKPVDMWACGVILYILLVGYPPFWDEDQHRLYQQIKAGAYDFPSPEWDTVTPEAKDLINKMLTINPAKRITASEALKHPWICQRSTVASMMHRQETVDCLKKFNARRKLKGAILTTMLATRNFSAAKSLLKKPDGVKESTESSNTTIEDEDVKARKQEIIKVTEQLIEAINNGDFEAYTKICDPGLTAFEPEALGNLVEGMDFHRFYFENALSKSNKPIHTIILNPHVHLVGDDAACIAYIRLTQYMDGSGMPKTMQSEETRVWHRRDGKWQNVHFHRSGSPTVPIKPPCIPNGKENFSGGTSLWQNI

[8] = Tmax in nu/nu mouse at 10 mg/kg, po by LC-MS analysis; type: ADME, organism-based; settings: in vivo
[9] = molecular target: BDNF/NT-3 growth factors receptor (Homo sapiens) (UniProt Q16620); assay: Inhibition of N-terminal His6 tagged recombinant human TrkB (455 to end residues) expressed in baculovirus infected Sf21 cells assessed as residual activity at 0.1 uM relative to control
A2780 = assay: In vivo inhibition of PLK1 in human A2780 cells xenografted in nu/nu mouse assessed as decreased TCTP phosphorylation on Ser46 at 60 mg/kg, po administered for 2 hrs by Western blotting analysis; type: functional, organism-based
U2OS = assay: Effect on cell morphology in human U2OS cells expressing GFP/alpha-tubulin fusion protein assessed as misaligned chromosomes […] at 1 uM incubated for 24 hrs by laser scanning confocal microscopy analysis; type: functional, cell-based
[10] = Antiproliferative activity against human MEC-1 cells assessed as inhibition of cell growth incubated for 72 hrs by cell-titer glo assay; type: functional, cell-based; settings: MEC1, 72 h
Outline: (§3)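 Cells seeded at 10,000–30,000/cm² (adherent) or 100,000/mL (nonadherent) in medium with 10% fetal calf serum; after 24 h, treated in duplicate with serial dilutions for 72 h. Viable cell number read by CellTiter-Glo luminescence; IC50 from sigmoidal fit; at least two independent experiments.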

A-375 = assay: Antiproliferative activity against human A-375 cells assessed as inhibition of cell growth incubated for 72 hrs by cell-titer glo assay; type: functional, cell-based; settings: A-375, 72 h; outline: as §2
SW48 = assay: Antiproliferative activity against human SW48 cells assessed as inhibition of cell growth incubated for 72 hrs by cell-titer glo assay; type: functional, cell-based; settings: SW48, 72 h
M14 = assay: Antiproliferative activity against human M14 cells assessed as inhibition of cell growth incubated for 72 hrs by cell-titer glo assay; type: functional, cell-based; settings: M14, 72 h; outline: as §3
[11] = molecular target: Tyrosine-protein kinase JAK3 (Homo sapiens, UniProt P52333); assay: Inhibition of JAK3 (unknown origin) in presence of [gamma-33P]ATP
[12] = Antiproliferative activity against human COLO 206F cells assessed as inhibition of cell growth incubated for 72 hrs by cell-titer glo assay; type: functional, cell-based; outline: as §2
HeLa = assay: Antiproliferative activity against human HeLa cells assessed as inhibition of cell growth incubated for 72 hrs by cell-titer glo assay; type: functional, cell-based; outline: as §3
786-0 = assay: Antiproliferative activity against human 786-0 cells assessed as inhibition of cell growth incubated for 72 hrs by cell-titer glo assay; type: functional, cell-based; settings: 786-0, 72 h; outline: as §2
[13] = Inhibition of PDGFR (unknown origin) in presence of [gamma-33P]ATP; design: species or system Homo sapiens
MDA-MB-435S = assay: Antiproliferative activity against human MDA-MB-435S cells assessed as inhibition of cell growth incubated for 72 hrs by cell-titer glo assay; type: functional, cell-based; outline: as §3
[14] = test system: Platelet-derived growth factor receptor alpha (Homo sapiens), P16234 [D842V]; assay: Inhibition of N-terminal His6-tagged recombinant human PDGFRalpha (550 to end residues) D842V mutant expressed in baculovirus infected Sf21 cells assessed as residual activity at 0.1 uM relative to control
Platelet-derived growth factor receptor alpha (Homo sapiens), P16234 [D842V], sequence (P16234 whole entry D842V): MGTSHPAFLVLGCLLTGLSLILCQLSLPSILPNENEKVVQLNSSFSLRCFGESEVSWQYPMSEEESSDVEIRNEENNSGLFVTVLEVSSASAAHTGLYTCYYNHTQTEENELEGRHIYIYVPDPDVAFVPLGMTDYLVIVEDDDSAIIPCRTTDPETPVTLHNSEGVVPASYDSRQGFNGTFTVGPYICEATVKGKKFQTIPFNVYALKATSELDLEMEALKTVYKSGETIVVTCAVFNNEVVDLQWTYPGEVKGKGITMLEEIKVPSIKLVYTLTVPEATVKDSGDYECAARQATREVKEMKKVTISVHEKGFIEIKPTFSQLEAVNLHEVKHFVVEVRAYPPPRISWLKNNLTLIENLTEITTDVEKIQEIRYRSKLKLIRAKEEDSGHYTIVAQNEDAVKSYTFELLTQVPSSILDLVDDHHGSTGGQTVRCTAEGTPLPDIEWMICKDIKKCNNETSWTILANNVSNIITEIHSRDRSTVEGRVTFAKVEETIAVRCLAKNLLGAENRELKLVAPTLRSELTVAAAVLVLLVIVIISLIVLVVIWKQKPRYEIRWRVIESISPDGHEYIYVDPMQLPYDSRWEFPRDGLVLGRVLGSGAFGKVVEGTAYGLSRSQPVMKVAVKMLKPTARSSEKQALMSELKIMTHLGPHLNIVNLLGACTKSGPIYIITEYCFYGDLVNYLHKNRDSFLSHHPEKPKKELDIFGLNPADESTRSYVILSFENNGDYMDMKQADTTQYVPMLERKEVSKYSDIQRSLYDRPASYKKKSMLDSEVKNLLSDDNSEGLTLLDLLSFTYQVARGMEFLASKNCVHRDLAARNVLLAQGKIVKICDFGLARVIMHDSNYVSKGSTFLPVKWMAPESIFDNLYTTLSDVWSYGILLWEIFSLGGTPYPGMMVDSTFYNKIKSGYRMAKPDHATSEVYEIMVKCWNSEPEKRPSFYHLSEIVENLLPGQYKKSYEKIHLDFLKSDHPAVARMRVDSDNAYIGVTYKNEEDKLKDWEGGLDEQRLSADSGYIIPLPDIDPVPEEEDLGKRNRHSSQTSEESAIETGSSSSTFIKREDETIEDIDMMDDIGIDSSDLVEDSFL

[15] = molecular target: Tyrosine-protein kinase Lyn (Mus musculus) (UniProt P25911); assay: Inhibition of N-terminal his6-tagged recombinant full-length mouse Lyn expressed in baculovirus infected Sf21 cells assessed as residual activity at 1 uM relative to control
Tyrosine-protein kinase Lyn (Mus musculus), sequence (P25911 whole entry): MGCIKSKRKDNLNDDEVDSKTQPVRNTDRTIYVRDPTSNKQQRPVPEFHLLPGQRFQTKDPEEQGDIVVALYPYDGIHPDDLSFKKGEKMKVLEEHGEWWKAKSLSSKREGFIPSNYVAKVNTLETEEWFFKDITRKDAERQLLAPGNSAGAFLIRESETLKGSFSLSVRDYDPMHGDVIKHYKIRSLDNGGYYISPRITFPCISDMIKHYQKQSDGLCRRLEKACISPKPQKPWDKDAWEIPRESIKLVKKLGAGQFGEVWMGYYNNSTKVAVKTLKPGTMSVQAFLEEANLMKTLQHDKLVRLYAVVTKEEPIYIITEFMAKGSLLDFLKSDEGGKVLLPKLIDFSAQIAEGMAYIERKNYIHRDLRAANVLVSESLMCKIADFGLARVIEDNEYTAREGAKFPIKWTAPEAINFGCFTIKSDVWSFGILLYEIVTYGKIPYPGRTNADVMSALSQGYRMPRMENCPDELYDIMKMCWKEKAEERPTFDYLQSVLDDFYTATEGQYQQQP

[16] = Antitumor activity against human Acute myeloid leukemic cell xenografted in nu/nu mouse assessed as increase in median survival time at 120 mg/kg, po administered for 2 days and measured after 10 days (reference value: 34 days); type: functional, Leukemia cell; settings: time 2 day
[17] = molecular target: CDC7/DBF4 (Cell division cycle 7-related protein kinase/Activator of S phase kinase) (Homo sapiens, UniProt O00311); assay: Inhibition of CDC7/DBF4 (unknown origin) in presence of [gamma-33P]ATP; type: protein-complex assay
[18] = molecular target: Mitogen-activated protein kinase kinase kinase 5 (Homo sapiens) (UniProt Q99683); assay: Inhibition of N-Terminal GST and C-terminal His6-tagged recombinant human ASK1 (649 to 946 residues) expressed in E. coli cell assessed as residual activity at 1 uM relative to control
SUD4 = assay: Antiproliferative activity against human SU-DHL-4 cells assessed as inhibition of cell growth incubated for 72 hrs by cell-titer glo assay; type: functional, cell-based; settings: SU-DHL-4, 72 h
PANC-1 = assay: Antiproliferative activity against human PANC-1 cells assessed as inhibition of cell growth incubated for 72 hrs by cell-titer glo assay; type: functional, cell-based; settings: PANC-1, 72 h; outline: as §1

CN1CCN(c2ccc(OC(F)(F)F)c(Nc3ncc4c(n3)-c3c(c(C(N)=O)nn3CCO)CC4)c2)CC1 [ONVANSERTIB]
IC50 (SF-295): 386 nM
Activity [1]: 145%
Activity [2]: 152%
IC50 [3]: 620 nM
Activity [4]: 122%
Activity [5]: 69%
Activity [6]: 113%
Activity [7]: 74%
Tmax [8]: 24 min
Activity [9]: 145%
inhibition (A2780): Active
Activity (U2OS): Active
IC50 [10]: 112 nM
IC50 (A-375): 40 nM
IC50 (SW48): 32 nM
IC50 (M14): 67 nM
IC50 [11]: > 10000 nM
IC50 [12]: 93 nM
IC50 (HeLa): 60 nM
IC50 (786-0): 129 nM
IC50 [13]: > 10000 nM
IC50 (MDA-MB-435S): 23 nM
Activity [14]: 122%
Activity [15]: 129%
Time [16]: 50 days
IC50 [17]: > 10000 nM
Activity [18]: 125%
IC50 (SUD4): 56 nM
IC50 (PANC-1): 184 nM
